These entries were drawn from the full list.
PGC1a acetyl up = compounds raising PGC1a acetylation signal, primary screen, PGC1a modulator project, cell-based, U2OS, AlphaScreen, signal-increasing mode; overnight; AID 651723, 2012; 0.21% of 350,000 active; activation, % at 15.6 µM;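 active = every replicate reaching activation of at least 50%, whatever the mean replicate activation; inconclusive = replicates that disagree or another doubt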;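 note: hits raise the AlphaScreen acetylation signal above neutral controls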
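Incubation: overnight compound treatment, 37 °C. System: U2OS cells transduced with flag-tagged PGC1a and GCN5 acetyltransferase. Detection: AlphaScreen lysate read. Compound: single-point compound dosing.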
G6PC hep suppr = suppressors of forskolin-stimulated G6PC mRNA, dose response, PGC-1a acetylation activator project, cell-based, hepatocytes, RT-qPCR, cherry-picked samples; shares compounds with PGC1a acetyl up; primary mouse hepatocytes; G6PC suppression (normalized activity, % of positive control; higher = more suppression), % at 26 µM; 240 tested, under 10 active; AID 743463, 2014;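 active = dose curves showing G6PC suppression whose half-maximal dose is at most twice the top valid dose; inconclusive = flat curves with moderate negative activity, or unreliable fits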;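 note: G6PC expression relative to GAPDH housekeeping gene as delta delta Ct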
PCK1 hep suppr = suppression of PCK1 mRNA in primary hepatocytes, dose response, PGC-1a acetylation activator project, cell-based, primary mouse hepatocytes, RT-qPCR, cherry-pick; shares compounds with PGC1a acetyl up; forskolin-stimulated; PCK1 expression decrease, unspecified at 26 µM; 230 tested, under 10 active; AID 743465, 2014;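 active = compounds lowering PCK1 expression whose fitted half-maximal concentration is at most twice the top tested dose; inconclusive = flat fit with moderate opposite-direction effect, or poor fit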;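 note: higher delta delta Ct means lower PCK1 expression so positive values indicate hits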
PGC1a hep suppr = suppression of PGC-1a mRNA in primary hepatocytes, dose response, PGC-1a acetylation activator project, cell-based, primary mouse hepatocytes, RT-qPCR, cherry-pick | max activity (PGC-1a expression decrease), % | 240 tested, under 10 active | PGC-1a mRNA qPCR, forskolin; top dose 26 µM | shares compounds with PGC1a acetyl up;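 active = compound lowering PGC-1a expression with fitted half-maximal concentration at most twice its top tested dose; inconclusive = flat curve with moderate opposite-direction effect, or poor fit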
Hits are given with their value; 0 = inactive; ? = inconclusive; - = not tested or not shown.

SMILES	PGC1a acetyl up	PCK1 hep suppr	PGC1a hep suppr	others
CCOC(=O)NC(=S)Nc1cccc(NC(=S)NC(=O)OCC)c1	0	-	-
CCOC(=O)Cn1cc(/C=C(/C#N)C(=O)NC(C)C)c2ccccc21	0	-	-
CC(C)C#Cc1cnc2c(c1)C(=O)N([C@@H](C)CO)C[C@@H](C)[C@@H](CN(C)C(=O)c1ccccn1)O2	0	-	-
C#CCN1C(=O)C(O)(CC(=O)c2ccc(OC)c(OC)c2)c2ccccc21 (stereo unspecified)	0	-	-
CC(=O)c1c(COC(=O)c2ccccc2)nc2ccccc2[n+]1[O-]	0	-	-
CC12CCC(C1)C(C)(C)C2NS(=O)(=O)c1ccc(F)cc1 (stereo unspecified)	?	-	?	G6PC hep suppr=0
NC(=O)COC(=O)CC(NC(N)=O)c1ccc(Cl)cc1 (stereo unspecified)	0	-	-
COc1ccc2c(-c3ccccc3)cc(=O)[nH]c2c1	0	-	-
O=C(NCc1ccc(Cl)cc1)C1CCC(CNc2c(N3CCCC3)c(=O)c2=O)CC1 (stereo unspecified)	0	0	0	G6PC hep suppr=0
CN(Cc1c(F)cccc1Cl)c1nnnn1-c1ccccc1	0	-	-
CC1=C(C(N)=O)C(c2cccnc2)n2nc(-c3cccc(Cl)c3)nc2N1 (stereo unspecified)	93	0	0	G6PC hep suppr=0
CN(C)c1ccc(Sc2ccc3nc(N)nc(N)c3c2)cc1	0	-	-
CC(C)(C)C1CCC(CN2C(Nc3ccccc3)=NC[C@@H]2Cc2ccccc2)CC1 (stereo partly specified)	0	-	-
CC1(Cc2ccc(Cl)cc2)C(=O)Nc2ccc(-c3cccnc3)cc21 (stereo unspecified)	0	-	-
Cc1cccc(C(=O)Nc2ccc(C(=O)/C=C/c3cccnc3)cc2)c1	0	-	-
Cc1ccccc1-n1nnnc1Sc1nnnn1-c1ccccc1	0	-	-
COC(=O)c1cc2ccsc2n1CC(=O)Nc1cc(Cl)ccc1OC	59.4	0	0	G6PC hep suppr=0
COc1ccc(S(=O)(=O)Nc2ccc3c(c2)C(=O)N([C@H](C)CO)C[C@H](C)[C@H](CN(C)S(=O)(=O)c2cn(C)cn2)OCCCC[C@@H](C)O3)cc1	0	-	-
O=C1CCCC(O)=C1N=Nc1ccc2c(c1)OCO2	0	-	-
COc1ccccc1Oc1ccc2c(c1)C(=O)N(c1ccc(C)cc1)C2=O	0	-	-
O=C(Nc1nc2c(s1)CN(Cc1ccccc1)CC2)c1c(F)cccc1F	0	-	-
O=C(CCc1nc2ccccc2c(=O)[nH]1)OCC(=O)N1CCc2ccccc21	0	-	-
O=C(Nc1ccccc1)C1=C[C@@H](c2ccc(C(F)(F)F)cc2)C[C@@H](OCc2ccc(CO)cc2)O1	63.2	0	0	G6PC hep suppr=0
COC(=O)[C@H](Cc1ccccc1)N(C)S(=O)(=O)c1cccc(S(=O)(=O)N(C)[C@@H](Cc2ccccc2)C(=O)OC)c1	?	-	?	G6PC hep suppr=0
CCOC(=O)C1(CC2CCCCO2)CCN(C(=O)Nc2ccc(SC)cc2)CC1 (stereo unspecified)	0	-	-
SMILES	PGC1a acetyl up	PCK1 hep suppr	PGC1a hep suppr	others
CN1CCN(/N=C/c2ccc(OCc3ccccc3)cc2)CC1	0	-	-
CN(C)c1nc(SCCOC(=O)COc2ccc(Cl)cc2Cl)nc(N(C)C)n1	0	-	-
Cc1cc2c(cc1S(=O)(=O)N1CCc3ccccc31)NC(=O)CO2	?	0	0
CCOC(=O)C1(Cc2ccccc2)CCN(Cc2cccc(OC)c2O)CC1	84	0	?	G6PC hep suppr=0
COc1ccc(-c2nc3ccccc3c(=O)o2)cc1OC	0	-	-
Cc1cc(Cn2nc(C(=O)NCc3cccc(C(F)(F)F)c3)cc2-c2ccccc2)on1	78	?	0	G6PC hep suppr=0
O=C(Nc1ccc(F)cc1)N[C@H]1C=C[C@H](CC(=O)N2CCCCC2)O[C@H]1CO	0	-	-
CCCCCCCCC(=O)O	0	-	-
O=C(OCc1ccccc1)N1CCC2CC1c1cc(-c3ccc(F)cc3)ccc12 (stereo unspecified)	0	-	-
Cc1ccc(C(=O)Nc2nc(=O)n(C(=O)CC(C)C)s2)cc1	0	-	-
COc1ccccc1-c1ccc2c(c1)C(C)(Cc1ccc(OC(F)(F)F)cc1)C(=O)N2 (stereo unspecified)	?	0	0	G6PC hep suppr=0
CCCCOP(=O)(c1ccc(N(C)C)cc1)C(O)c1ccc(OC)cc1 (stereo unspecified)	0	-	-
CC1CCCCC1NC(=O)C1CCN(S(=O)(=O)N2CCOCC2)CC1 (stereo unspecified)	0	-	-
CO[C@@H](C(=O)N(C)C[C@H]1OCc2ccccc2-c2c(n(C)c3ccccc23)C(=O)N([C@H](C)CO)C[C@H]1C)c1ccccc1	72.2	0	0	G6PC hep suppr=0
C[C@H]1CN([C@@H](C)CO)C(=O)c2cccc(NC(=O)Nc3cccc4ccccc34)c2O[C@H]1CN(C)Cc1ccc(C(=O)Nc2ccccc2N)cc1	81	0	0	G6PC hep suppr=0
Cc1c(Cl)cccc1NS(=O)(=O)c1ccc2c(c1)C1C=CCC1C(c1ccc(C(=O)O)cc1)N2 (stereo unspecified)	0	-	-
CC(C)NC(=O)N(C)C[C@H]1OCCCC[C@@H](C)Oc2ccc(NC(=O)Nc3ccc(C(F)(F)F)cc3)cc2C(=O)N([C@H](C)CO)C[C@@H]1C	0	-	-
CCCCn1nc(NC(=O)c2cccs2)c2cc3ccccc3nc21	0	-	-
Cc1cccc(CC2CC(=O)N(C3CCCCC3)C2=O)c1 (stereo unspecified)	0	-	-
COc1ccc(C(=O)Nc2cccc(NC(=O)c3ccc(OC)c(OC)c3)n2)cc1OC	0	-	-
Oc1ccc(-c2nc(-c3ccc(O)c(O)c3)cs2)cc1	0	-	-
C[C@H](CO)N1C[C@H](C)[C@H](CN(C)Cc2ccncc2)OCc2cn(nn2)CCCC1=O	0	-	-
CCc1ccc(C(=O)CN(C#N)c2nc(C)cc(C)n2)cc1	0	-	-
C#CC(=O)N(c1ccc(OC)cc1OC)C(C(=O)NC1CCCC1)c1cccs1 (stereo unspecified)	0	-	-
CCn1nc(C)c(CN2CCc3c([nH]c4ccccc34)C2C(C)(C)C)c1C (stereo unspecified)	150	?	0	G6PC hep suppr=0
SMILES	PGC1a acetyl up	PCK1 hep suppr	PGC1a hep suppr	others
Cc1ccc(/C=C2/CNC/C(=C/c3ccc(C)cc3)C2=O)cc1	0	-	-
COc1ccccc1CN1C[C@@H]2C[C@@H](c3cccc(C)n3)N3CCC[C@@]23C1=O	0	-	-
Cc1sc(NC(=O)c2cccs2)nc1-c1ccccc1	80	0	0
O=c1c2c(nc3c(-c4ccc(Cl)cc4)c[nH]n13)CCCC2	0	-	-
COc1ccccc1/C=C/c1nc2ccc(OC(C)=O)cc2c(=O)o1	0	-	-
C[C@@H]1CN([C@H](C)CO)S(=O)(=O)c2ccc(C3=CCCCC3)cc2O[C@H]1CN(C)Cc1ccccc1	0	-	-
O=C(Cn1nc(C(=O)O)c2ccccc2c1=O)Nc1cccc(Br)c1	0	-	-
COc1cc(C)c(CN2CCN(S(=O)(=O)c3ccc(Cl)s3)CC2)cc1OC	79	0	?	G6PC hep suppr=0
Cc1cc(C)c2nc(N(CCCN(C)C)C(=O)c3ccc(S(=O)(=O)N4CCCCCC4)cc3)sc2c1	64	0	0	G6PC hep suppr=0
Cc1ccc(-c2nnc(N3CCN(C(=O)COc4ccccc4)CC3)c3ccccc23)cc1	94.2	-	0	G6PC hep suppr=0
CC1(C)CC(=O)C(C=NCC(N)=O)=C(O)C1	0	-	-
Cc1ccc(-c2cc(C(=O)NCC3CCCO3)c3ccccc3n2)cc1C (stereo unspecified)	0	-	-

Compound activity deposited in PubChem by Broad Institute.
